Measured values published in ChEMBL document CHEMBL3407422, “2-(2-oxo-morpholin-3-yl)-acetamide derivatives as broad-spectrum antifungal agents” (J Med Chem, 2015).
Converted amounts (≈) assume the structure as drawn. The source made the active and inactive calls. The calls are words filed in the database; no cut-off is given here.

Legend:
[1] = system: Candida albicans; experiment: Antifungal activity against Candida albicans SC5314 after 24 hrs; type: functional
Summary of the method: (§1)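 Overnight YPD cultures diluted in PBS (1/200 for C. albicans, 1/400 for C. glabrata). Cells treated with compound, or 2.5% DMSO as solvent control, for 24 h at 37 °C. CFUs then counted; MFC is the concentration giving 99% killing of the inoculum.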

[2] = Half life in human plasma; type: ADME, cell-free
[3] = system: Nakaseomyces glabratus; experiment: Antifungal activity against Candida glabrata BG2 after 24 hrs; type: functional; summary of the method: as §1
[4] = system: Aspergillus fumigatus; experiment: Antifungal activity against Aspergillus fumigatus CBS 117202 after 24 hrs by two-fold dilution method; type: functional; conditions: CBS 117202, 24 h
Summary of the method: (§2)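 Spores at 2×10^4 spores/mL in potato dextrose broth, incubated with a 2-fold compound dilution series for 24 h at 25 °C. Growth read by microspectrophotometry of the liquid cultures. MIC taken as the lowest concentration inhibiting fungal growth.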

[5] = system: Aspergillus flavus; experiment: Antifungal activity against Aspergillus flavus CBS111.45 after 24 hrs by two-fold dilution method; type: functional; conditions: CBS111.45, 24 h; summary of the method: as §2
[6] = system: Trichophyton mentagrophytes; experiment: Fungicidal activity against Trichophyton mentagrophytes B70554; type: functional, organism-based
Summary of the method: (§3)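 Inoculum of 10^3 CFU in RPMI-MOPS added to prediluted compound, highest concentration 64 µM. Growth read by resazurin fluorescence (ex 550, em 590 nm). IC50 is 50% growth inhibition versus untreated controls. Three independent replicates.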

[7] = system: Trichophyton rubrum; experiment: Fungicidal activity against Trichophyton rubrum B68183; type: functional, organism-based; summary of the method: as §3
[8] = system: Microsporum canis; experiment: Fungicidal activity against Microsporum canis B68128; type: functional; summary of the method: as §3
[9] = system: Sporothrix schenckii; experiment: Fungicidal activity against Sporothrix schenckii B62482; type: functional, organism-based; summary of the method: as §3
[10] = Cytotoxicity against human MRC5 SV2 cells after 72 hrs by fluorescence assay; type: cell-based
Summary of the method: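 MRC-5 SV2 cells (10^4/well) grown in MEM with L-glutamine, NaHCO3 and 5% FCS. Incubated with compound 72 h at 37 °C, 5% CO2, then resazurin added for 24 h. Fluorescence read at ex 530, em 590 nm.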

[11] = system: Candida albicans; experiment: Fungicidal activity against CA2 high-persister Candida albicans clinical isolate; type: functional
[12] = Kinetic solubility of the compound at pH 7.4; type: physicochemical; conditions: buffer, read-out: Kinetic_solubility
[13] = Apparent permeability from apical to basolateral side in human Caco2 cells; type: ADME, cell-based; conditions: Caco-2
[14] = Apparent permeability from basolateral to apical side in human Caco2 cells; type: ADME, cell-based; conditions: Caco-2
[15] = Plasma protein binding in human; type: ADME, cell-free; conditions: read-out: PPB (converted)
[16] = Half life in simulated gastric fluid at pH 1.2; type: ADME
Summary of the method: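 Stability in simulated gastric fluid containing 800000 Units/L pepsin at pH 1.2; half-life reported.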

[17] = Half life in simulated intestinal fluid […]; type: ADME
[18] = Half life in human liver microsomes; type: ADME
[19] = Half life in mouse liver microsomes; type: ADME
[20] = biological target: hERG (KCNH2) (Homo sapiens, UniProt Q12809); experiment: Inhibition of human ERG channel at 10 uM
[21] = system: Candida albicans; experiment: Antifungal activity against Candida albicans SC5314 infected in BALB/c mouse assessed as reduction in reduction in fungal load in kidney at 10 mg/kg/day, ip for 5 days relative to vehicle-treated control; type: functional, organism-based
Summary of the method: (§4)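 BALB/c mice given cyclophosphamide 100 mg/kg at 4 days and 24 h before infection and at 3 days after. Infected IV with 2×10^3 SC5314 cells in saline. Dosed IP daily for 5 days from 16 h post-infection, in DMSO/0.5% methylcellulose (5/95). Organs taken on day 7, homogenized and plated on BHI agar (18 h, 37 °C). CFU/g compared with vehicle.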

[22] = system: Candida albicans; experiment: Antifungal activity against Candida albicans SC5314 infected in BALB/c mouse assessed as reduction in reduction in fungal load in spleen at 10 mg/kg/day, ip for 5 days relative to vehicle-treated control; type: functional, organism-based; summary of the method: as §4
[23] = system: Candida albicans; experiment: Antifungal activity against Candida albicans SC5314 infected in BALB/c mouse assessed as reduction in reduction in fungal load in liver at 10 mg/kg/day, ip for 5 days relative to vehicle-treated control; type: functional, organism-based; summary of the method: as §4
[24] = system: Saccharomyces cerevisiae; experiment: Antifungal activity against Saccharomyces cerevisiae BY4741 at 12.5 to 50 ug/ml after 24 hrs by Omnilog plate reader analysis; type: functional, organism-based
Summary of the method: (§5)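 S. cerevisiae BY4741 from overnight YPD culture, 1/500 final dilution, in Biolog PM22–PM25 chemical sensitivity plates (96 conditions). Compound tested at 12.5 and 50 µg/mL. Plates incubated 24 h at 37 °C in the Omnilog reader.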

[25] = system: Saccharomyces cerevisiae; experiment: Antifungal activity against Saccharomyces cerevisiae BY4741 at 12.5 to 50 ug/ml after 24 hrs by Omnilog plate reader analysis in presence of sodium cyanide; type: functional, organism-based; summary of the method: as §5
[26] = system: Saccharomyces cerevisiae; experiment: Antifungal activity against Saccharomyces cerevisiae BY4741 at 12.5 to 50 ug/ml after 24 hrs by Omnilog plate reader analysis in presence of sodium thiosulfate; type: functional, organism-based; summary of the method: as §5
[27] = system: Saccharomyces cerevisiae; experiment: Antifungal activity against Saccharomyces cerevisiae BY4741 at 12.5 to 50 ug/ml after 24 hrs by Omnilog plate reader analysis in presence of chlortetracycline hydrochloride; type: functional, organism-based; summary of the method: as §5
[28] = system: Saccharomyces cerevisiae; experiment: Antifungal activity against Saccharomyces cerevisiae BY4741 at 12.5 to 50 ug/ml after 24 hrs by Omnilog plate reader analysis in presence of potassium chromate; type: functional, organism-based; summary of the method: as §5
[29] = system: Saccharomyces cerevisiae; experiment: Antifungal activity against Saccharomyces cerevisiae BY4741 at 12.5 to 50 ug/ml after 24 hrs by Omnilog plate reader analysis in presence of monothioglycerol; type: functional, organism-based; summary of the method: as §5
[30] = biological target: T1, CYP1A2 (Homo sapiens, UniProt P05177); experiment: Inhibition of CYP1A2 (unknown origin) at 10 uM; type: ADME
T1 sequence (P05177 whole entry): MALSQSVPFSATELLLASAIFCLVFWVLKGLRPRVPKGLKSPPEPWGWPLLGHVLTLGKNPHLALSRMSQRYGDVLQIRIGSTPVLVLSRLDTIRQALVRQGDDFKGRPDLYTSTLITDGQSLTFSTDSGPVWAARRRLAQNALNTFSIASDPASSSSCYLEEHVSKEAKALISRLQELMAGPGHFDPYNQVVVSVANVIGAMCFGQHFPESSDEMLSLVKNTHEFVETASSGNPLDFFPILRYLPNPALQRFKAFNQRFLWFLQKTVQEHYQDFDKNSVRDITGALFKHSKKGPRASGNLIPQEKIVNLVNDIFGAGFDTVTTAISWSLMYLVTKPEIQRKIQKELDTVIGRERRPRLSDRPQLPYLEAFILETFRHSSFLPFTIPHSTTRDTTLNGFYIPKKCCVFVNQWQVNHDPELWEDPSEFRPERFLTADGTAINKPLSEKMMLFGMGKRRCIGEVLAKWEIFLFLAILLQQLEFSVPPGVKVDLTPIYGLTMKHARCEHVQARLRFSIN

[31] = biological target: CYP2C9 (Homo sapiens, UniProt P11712); experiment: Inhibition of CYP2C9 (unknown origin) at 10 uM; type: ADME
[32] = biological target: CYP2C19 (Homo sapiens, UniProt P33261); experiment: Inhibition of CYP2C19 (unknown origin) at 10 uM; type: ADME
[33] = biological target: CYP2D6 (Homo sapiens, UniProt P10635); experiment: Inhibition of CYP2D6 (unknown origin) at 10 uM; type: ADME
[34] = biological target: CYP3A4 (Homo sapiens, UniProt P08684); experiment: Inhibition of CYP3A4 (unknown origin) at 10 uM; type: ADME
[35] = Drug metabolism in mouse liver microsomes at 10 uM after 90 mins by LC-MS/MS analysis; type: ADME; conditions: 1.5 h

Chain of hERG (KCNH2) (Q12809 whole entry): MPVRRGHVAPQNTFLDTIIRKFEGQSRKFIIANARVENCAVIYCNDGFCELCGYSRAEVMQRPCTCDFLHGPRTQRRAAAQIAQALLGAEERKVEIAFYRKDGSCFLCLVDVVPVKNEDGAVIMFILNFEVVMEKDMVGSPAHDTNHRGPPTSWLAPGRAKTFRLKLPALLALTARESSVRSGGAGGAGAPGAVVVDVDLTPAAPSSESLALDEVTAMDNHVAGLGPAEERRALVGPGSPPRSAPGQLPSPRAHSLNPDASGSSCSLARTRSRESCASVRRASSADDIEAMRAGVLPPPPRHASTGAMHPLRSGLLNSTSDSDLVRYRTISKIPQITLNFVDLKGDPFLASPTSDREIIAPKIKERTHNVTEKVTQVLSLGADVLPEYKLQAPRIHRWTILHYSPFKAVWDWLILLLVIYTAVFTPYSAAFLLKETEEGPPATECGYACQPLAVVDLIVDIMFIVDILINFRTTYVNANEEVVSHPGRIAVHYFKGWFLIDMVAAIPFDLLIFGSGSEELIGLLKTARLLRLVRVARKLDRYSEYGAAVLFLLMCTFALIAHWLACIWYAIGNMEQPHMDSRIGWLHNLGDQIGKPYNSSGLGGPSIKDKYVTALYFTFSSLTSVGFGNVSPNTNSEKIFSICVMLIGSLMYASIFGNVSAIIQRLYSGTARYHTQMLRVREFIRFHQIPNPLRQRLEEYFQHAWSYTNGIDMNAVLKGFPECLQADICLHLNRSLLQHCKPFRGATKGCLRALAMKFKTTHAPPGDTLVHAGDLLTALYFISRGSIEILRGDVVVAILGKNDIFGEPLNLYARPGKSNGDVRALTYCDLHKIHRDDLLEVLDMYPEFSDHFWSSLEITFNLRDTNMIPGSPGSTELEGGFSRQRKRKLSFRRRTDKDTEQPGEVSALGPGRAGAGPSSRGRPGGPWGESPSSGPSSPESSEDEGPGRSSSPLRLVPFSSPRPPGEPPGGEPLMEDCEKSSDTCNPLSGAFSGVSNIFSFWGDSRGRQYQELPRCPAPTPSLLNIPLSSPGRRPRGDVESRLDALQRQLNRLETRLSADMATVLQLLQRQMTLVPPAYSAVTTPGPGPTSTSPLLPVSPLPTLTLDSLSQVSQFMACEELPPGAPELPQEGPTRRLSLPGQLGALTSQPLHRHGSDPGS
Chain of CYP2C9 (P11712 whole entry): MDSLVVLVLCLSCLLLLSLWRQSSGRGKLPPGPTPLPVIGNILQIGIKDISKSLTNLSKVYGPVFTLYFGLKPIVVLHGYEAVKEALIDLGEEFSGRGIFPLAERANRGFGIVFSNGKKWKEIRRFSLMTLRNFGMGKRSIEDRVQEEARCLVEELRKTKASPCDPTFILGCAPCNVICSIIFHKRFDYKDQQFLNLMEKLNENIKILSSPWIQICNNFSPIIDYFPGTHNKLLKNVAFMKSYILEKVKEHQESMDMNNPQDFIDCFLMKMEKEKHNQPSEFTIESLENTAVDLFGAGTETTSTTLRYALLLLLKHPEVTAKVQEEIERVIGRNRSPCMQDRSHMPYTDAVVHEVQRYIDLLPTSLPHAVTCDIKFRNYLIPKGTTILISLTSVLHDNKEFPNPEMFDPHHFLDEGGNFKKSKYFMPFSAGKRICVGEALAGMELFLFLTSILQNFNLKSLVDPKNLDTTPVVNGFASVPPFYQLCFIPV
Chain of CYP2D6 (P10635 whole entry): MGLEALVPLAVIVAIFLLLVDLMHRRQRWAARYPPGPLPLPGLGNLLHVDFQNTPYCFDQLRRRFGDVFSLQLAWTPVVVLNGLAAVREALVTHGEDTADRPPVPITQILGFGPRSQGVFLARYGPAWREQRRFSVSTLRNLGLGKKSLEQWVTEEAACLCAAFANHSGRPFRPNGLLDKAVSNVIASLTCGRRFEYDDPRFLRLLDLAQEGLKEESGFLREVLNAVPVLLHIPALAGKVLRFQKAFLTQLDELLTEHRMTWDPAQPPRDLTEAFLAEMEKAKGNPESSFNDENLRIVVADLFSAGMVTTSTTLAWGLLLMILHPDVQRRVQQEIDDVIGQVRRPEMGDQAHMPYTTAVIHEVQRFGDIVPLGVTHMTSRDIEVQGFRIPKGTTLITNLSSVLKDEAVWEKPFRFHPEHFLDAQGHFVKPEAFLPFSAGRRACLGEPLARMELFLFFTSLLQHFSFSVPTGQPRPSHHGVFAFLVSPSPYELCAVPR
Chain of CYP2C19 (P33261 whole entry): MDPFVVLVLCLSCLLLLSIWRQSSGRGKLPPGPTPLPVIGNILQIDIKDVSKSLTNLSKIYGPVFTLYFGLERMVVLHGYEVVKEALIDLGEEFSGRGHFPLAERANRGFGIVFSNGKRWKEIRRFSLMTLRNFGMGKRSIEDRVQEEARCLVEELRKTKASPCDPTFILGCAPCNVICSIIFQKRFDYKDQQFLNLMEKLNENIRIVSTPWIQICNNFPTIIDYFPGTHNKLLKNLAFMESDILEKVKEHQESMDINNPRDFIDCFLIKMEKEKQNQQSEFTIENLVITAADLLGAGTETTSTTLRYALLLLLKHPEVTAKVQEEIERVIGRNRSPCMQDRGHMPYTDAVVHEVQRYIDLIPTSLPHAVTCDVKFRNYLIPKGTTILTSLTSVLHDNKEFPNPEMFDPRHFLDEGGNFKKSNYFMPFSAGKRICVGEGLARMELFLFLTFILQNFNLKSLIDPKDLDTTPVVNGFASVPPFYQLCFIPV
Chain of CYP3A4 (P08684 whole entry): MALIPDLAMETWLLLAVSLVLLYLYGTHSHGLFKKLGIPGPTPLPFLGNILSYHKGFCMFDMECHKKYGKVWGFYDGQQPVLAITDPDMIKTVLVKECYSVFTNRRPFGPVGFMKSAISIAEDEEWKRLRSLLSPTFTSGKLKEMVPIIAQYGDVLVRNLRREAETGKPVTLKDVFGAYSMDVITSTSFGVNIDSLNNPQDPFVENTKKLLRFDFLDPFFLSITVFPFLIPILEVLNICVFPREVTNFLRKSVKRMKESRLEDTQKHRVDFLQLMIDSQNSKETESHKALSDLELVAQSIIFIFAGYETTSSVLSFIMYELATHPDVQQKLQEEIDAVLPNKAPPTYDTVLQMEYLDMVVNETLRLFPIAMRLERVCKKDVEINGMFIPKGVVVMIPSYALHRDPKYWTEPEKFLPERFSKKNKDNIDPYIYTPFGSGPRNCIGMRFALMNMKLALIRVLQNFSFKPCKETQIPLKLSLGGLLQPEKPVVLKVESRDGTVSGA

Structure (SMILES) | MFC99 [1] [µg/mL] | half-life [2] [min] | MFC99 [3] [µg/mL] | MIC [4] [µg/mL] | MIC [5] [µg/mL] | IC50 [6] [µg/mL] | IC50 [7] [µg/mL] | IC50 [8] [µg/mL] | IC50 [9] [µg/mL] | CC50 at 72 h [10] [µg/mL] | further results
CCN1C[C@@H](C)OC(=O)C1CC(=O)Nc1ccc(C(C)C)cc1 (some centres undefined) | 12.5 (≈ 39.3 µM) | 55 | – | – | – | – | – | – | – | – | –
CCN1CC(C)(C)OC(=O)C1CC(=O)NCc1cccc(-c2ccccc2)c1 (centres undefined) | 12.5 (≈ 32.9 µM) | > 240 | 12.5 (≈ 32.9 µM) | ≤ 3.1 | 25 (≈ 65.7 µM) | 3 (≈ 7.88 µM) | 0.7 (≈ 1.84 µM) | 2.4 (≈ 6.31 µM) | 2.7 (≈ 7.1 µM) | > 20 | MFC [11]: 12.5 µg/mL (≈ 32.9 µM); solubility kinetic [12]: 50 µM (≈ 19 µg/mL); Papp A→B [13]: 22 ×10⁻⁶ cm/s; Papp B→A [14]: 13 ×10⁻⁶ cm/s; fraction unbound [15]: 0.003; half-life [16]: > 240 min; half-life [17]: 223 min; half-life [18]: 6 min; half-life [19]: 1 min; inhibition at 10 µM [20]: 25.5%; Activity [21]: Active; Activity [22]: Active; Activity [23]: Active; Activity [24]: Active; Activity [25]: inactive; Activity [26]: inactive; Activity [27]: inactive; Activity [28]: inactive; Activity [29]: inactive
CCN1CC(C)(C)OC(=O)C1CC(=O)NCc1ccc(Cl)cc1 (centres undefined) | 12.5 (≈ 36.9 µM) | – | 12.5 (≈ 36.9 µM) | 6.2 (≈ 18.3 µM) | 25 (≈ 73.8 µM) | 2.7 (≈ 7.97 µM) | 2 (≈ 5.9 µM) | 2 (≈ 5.9 µM) | 2.2 (≈ 6.49 µM) | > 20 | –
CCN1CC(C)(C)OC(=O)C1CC(=O)Nc1ccc(C(C)C)cc1 (centres undefined) | 12.5 (≈ 37.6 µM) | > 240 | 25 (≈ 75.2 µM) | 1.6 (≈ 4.81 µM) | 12.5 (≈ 37.6 µM) | 10.6 (≈ 31.9 µM) | 6.3 (≈ 19 µM) | 6.6 (≈ 19.9 µM) | 11.8 (≈ 35.5 µM) | > 20 | solubility kinetic [12]: 50 µM (≈ 16.6 µg/mL); Papp A→B [13]: 65 ×10⁻⁶ cm/s; Papp B→A [14]: 35 ×10⁻⁶ cm/s; fraction unbound [15]: 0.061; half-life [16]: > 240 min; half-life [17]: > 240 min; half-life [18]: 29 min; half-life [19]: 6 min; inhibition at 10 µM [20]: 11%; inhibition at 10 µM [30]: < 40%; inhibition at 10 µM [31]: < 40%; inhibition at 10 µM [32]: < 40%; inhibition at 10 µM [33]: < 40%; inhibition at 10 µM [34]: < 40%; Drug metabolism [35]: metabolite_detected; Activity [21]: Active
Clc1ccc(COC(Cn2ccnc2)c2ccc(Cl)cc2Cl)c(Cl)c1 (centres undefined) [MICONAZOLE] | – | – | – | – | – | – | – | 0.02 (≈ 0.0481 µM) | 0.12 (≈ 0.288 µM) | – | –
CCN1CC(C)(C)OC(=O)C1CC(=O)Nc1ccc2c(ccn2C)c1 (centres undefined) | 12.5 (≈ 36.4 µM) | – | 50 (≈ 146 µM) | 3.1 (≈ 9.03 µM) | 25 (≈ 72.8 µM) | 11 (≈ 32 µM) | 11 (≈ 32 µM) | 6.2 (≈ 18.1 µM) | 10 (≈ 29.1 µM) | > 20 | –
CN(C/C=C/C#CC(C)(C)C)Cc1cccc2ccccc12 [TERBINAFINE] | – | – | – | – | – | 0.02 (≈ 0.0686 µM) | 0.02 (≈ 0.0686 µM) | – | – | – | –
